High-throughput results deposited in PubChem BioAssay by several laboratories.
Only some compounds are listed: those with a hit (about 2.8% of all), similar ones and a draw of the others.
MC4R ag barr: agonists of human melanocortin 4 receptor (MC4R) beta-arrestin. activation, % at 8.9 µM. U2OS MC4R beta-arrestin complementation, luminescence; percent of melanotan II response, DMSO zero. P32245. 360,000 compounds, 0.98% hits;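 active means activation above a per-plate cutoff, the mean activation of sample wells on that plate plus 3 SD, cut at about 8% in these data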
MC4R antag cAMP: blocks human MC4R cAMP signaling; MC4R-expressing cells, MTII-stimulated cAMP, LANCE TR-FRET; inhibition, % at 6.5 µM; 360,000 compounds, 0.48% hits;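 active means inhibition above its plate's cutoff, the mean of tested wells on that plate plus 3 SD, cut at about 29% in these data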;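 further: 0% = Melanotan II alone and 100% = Melanotan II plus saturating MCL0020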
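system = U2OS cells with stable human MC4R expression | also added = Melanotan II challenge after compound preincubation | dosing = one concentration, 6.5 µM nominal | incubation = compound 30 min, challenge 1 h, detection 1 h | measured by = TR-FRET with Eu-cAMP and labeled anti-cAMP, 671 nm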
EBI2 antag: EBI2 (human) antagonism; P32249; EBI2 beta-arrestin recruitment, luminescence, 7a,25-OHC stimulated; inhibition, % at 5 µM; 360,000 compounds, 0.81% hits; in the data active means inhibition above about 38%;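 further: enzyme fragment complementation signal reports receptor beta-arrestin coupling in cells; 0% = agonist plus DMSO wells and 100% = wells without agonist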
m5-HT2A agonist: mouse HTR2A agonism via beta-arrestin recruitment; activation, % at 7.6 µM; P35363; 360,000 compounds, 0.66% hits; CHO-K1 mHTR2A beta-arrestin complementation, luminescence; percent of 30 µM serotonin response;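 active means activation above a run cutoff, the mean activation of all tested compounds plus 3 SD, cut at about 14% in these data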;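 further: 0% = plate median of compound wells and 100% = 30 µM serotonin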
Target sequence (P35363 whole entry, looked up): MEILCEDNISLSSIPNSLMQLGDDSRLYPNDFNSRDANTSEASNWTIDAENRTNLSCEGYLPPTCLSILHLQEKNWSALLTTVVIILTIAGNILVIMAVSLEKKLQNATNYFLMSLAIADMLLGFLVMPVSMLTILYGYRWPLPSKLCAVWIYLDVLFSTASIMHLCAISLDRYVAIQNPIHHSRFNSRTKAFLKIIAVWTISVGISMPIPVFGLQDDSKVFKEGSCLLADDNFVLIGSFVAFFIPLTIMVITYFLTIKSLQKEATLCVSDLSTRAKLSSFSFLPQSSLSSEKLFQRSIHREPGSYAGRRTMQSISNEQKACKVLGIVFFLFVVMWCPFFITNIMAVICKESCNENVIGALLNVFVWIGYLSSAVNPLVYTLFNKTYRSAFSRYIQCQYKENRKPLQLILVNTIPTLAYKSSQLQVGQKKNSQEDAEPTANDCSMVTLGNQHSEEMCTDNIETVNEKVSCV
EBI2 antag conf: EBI2 (human) antagonism, single concentration confirmation; 2,400 compounds, 29% hits; shares compounds with EBI2 antag; EBI2 beta-arrestin luminescence, 7a,25-OHC antagonism; inhibition, % at 5 µM;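 active means inhibition of at least 50%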
EBI2 agonist: counter-screen for EBI2 antagonists: EBI2 agonist activity | shares compounds with EBI2 antag | EBI2-expressing cells, agonist mode, luminescence, 60 min; 0% vehicle, 100% 7α,25-dihydroxycholesterol control | activation, % at 5 µM | 2,400 tested, under 10 active | AID 652000;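 active means activation of at least 50%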
bGal counter: counter-screen for EBI2 antagonists: E. coli beta-galactosidase inhibition; shares compounds with EBI2 antag; purified beta-galactosidase, luminescent Galacton Star, 15 min; inhibition, % at 5 µM; 2,400 compounds, 1% hits;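 active means replicate-average signal at least 3 plate SD below neutral wells, shown as high inhibition, flagging enzyme-inhibiting false positives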;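 further: 0% = DMSO wells with enzyme and 100% = wells lacking enzyme; higher means stronger loss of beta-gal luminescence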
* hit, by the source's call; · = no result given.

SMILES | MC4R ag barr | MC4R antag cAMP | EBI2 antag | m5-HT2A agonist | EBI2 antag conf | EBI2 agonist | bGal counter
CC(=O)N1CCOc2ccc(S(=O)(=O)N3CCC(C(=O)NCc4ccccc4)CC3)cc21 | -3 | 21 | 65* | -6 | 50 | 0 | -14
Cc1cc(C)c(S(=O)(=O)N2CCN(C(=O)C3COc4ccccc4O3)CC2)c(C)c1 (configuration not stated) | 0 | 1 | 88* | -2 | 71* | 6 | 2
CCCn1nc(C(=O)Nc2cc(OCC)c(N3CCOCC3)cc2OCC)c2ccccc2c1=O | -1 | 5 | 26 | 9 | · | · | ·
Cc1ccc(CNC(=O)c2ccc(N(C)S(=O)(=O)c3ccccc3)cc2)cc1 | 0 | -3 | 83* | -7 | 47 | 1 | 2
CCn1cc(S(=O)(=O)c2ccc(Cl)cc2)c(=O)c2cc(OC)ccc21 | -4 | 5 | 13 | -3 | · | · | ·
O=C(c1ccc(-c2ccccc2)cc1)N1CCN(c2ccccc2)CC1 | 2 | -3 | 18 | -5 | · | · | ·
CC(=O)c1ccc(N2CCN(C(=O)COc3ccc4ccccc4c3)CC2)cc1 | 0 | 3 | 8 | 9 | · | · | ·
COc1cccc(-c2nnc3sc(-c4ccccc4)nn23)c1 | 1 | 4 | -6 | -4 | · | · | ·
O=C1Nc2ccccc2C1Cc1ccccc1 (configuration not stated) | -1 | -8 | 2 | 3 | · | · | ·
CCCC1NC(=O)c2cc3ccccc3cc2-n2c1nc1cc(Cl)ccc1c2=O (configuration not stated) | 2 | 5 | 53* | -1 | 51* | 0 | 6
Cn1c(=O)c2c(nc(N/N=C/c3ccc(OC(=O)c4ccco4)cc3)n2Cc2ccccc2Cl)n(C)c1=O | -1 | 5 | 54* | 2 | 34 | 0 | 11
O=C(NC(c1ccc(F)cc1)c1ccc2ccccc2n1)C1CCN(CCOc2ccc(Cl)cc2)CC1 (configuration not stated) | 8 | 6 | 73* | -1 | 51* | 1 | 4
CCCCNC(=O)c1ccc2nc(CC)c(N(C)Cc3ccc(OC)cc3)n2c1 | 3 | 6 | 10 | -6 | · | · | ·
CCOc1ccccc1CN(Cc1ccco1)S(=O)(=O)c1ccc(-n2cnnn2)c(OC)c1 | 0 | 0 | 49* | -9 | 14 | 0 | 7
CSc1ccc(CN(C)C(=O)c2cc3ccccc3o2)cc1 | -1 | 0 | 50* | -1 | 12 | 0 | -11
CC(=O)Nc1ccc(Nc2cc(C)nc3c(-c4ccc(Cl)cc4)c(C)nn23)cc1 | 6 | 1 | 46* | -1 | 44 | 1 | -4
Cc1nc2ccccc2nc1N/N=C/c1ccc(O)cc1 | 0 | -25 | 6 | 1 | · | · | ·
COc1ccc(N2CCN(C(=O)Cc3coc4cc(C)ccc34)CC2)cc1 | -3 | -2 | 36 | 0 | · | · | ·
O=C(Oc1ccc(C(=S)N2CCOCC2)cc1)c1ccc([N+](=O)[O-])cc1[N+](=O)[O-] | -3 | 0 | 0 | 3 | · | · | ·
CC(=O)Nc1ccc(Nc2cc(C)nc3c(-c4ccc(Cl)cc4)cnn23)cc1 | -1 | 3 | 53* | 2 | 42 | 0 | -14
c1ccc2c(-c3cccc4nccn34)cncc2c1 | -1 | -3 | -3 | -3 | · | · | ·
O=C(NCc1ccc(Cl)cc1)C1CCN(C(=O)c2ccc(Cl)cc2)CC1 | 1 | 2 | 45* | 4 | 26 | 0 | 11
O=c1c2c3c(sc2[nH]c(=S)n1Cc1ccco1)CCC3 | -3 | 10 | 1 | 2 | · | · | ·
CC(=O)c1ccc(OCCCC(=O)N2CCN(S(=O)(=O)c3cccs3)CC2)cc1 | -1 | 4 | 49* | 0 | 48 | -1 | -14
COc1ccc(-c2csc(NC(=O)CSc3nnnn3C)n2)cc1OC | -3 | -5 | 3 | 4 | · | · | ·
SMILES | MC4R ag barr | MC4R antag cAMP | EBI2 antag | m5-HT2A agonist | EBI2 antag conf | EBI2 agonist | bGal counter
COc1cc(OC)cc(C(=O)N2CCC(C(=O)c3ccc(F)cc3)CC2)c1 | 0 | 0 | 6 | -6 | · | · | ·
Cc1ccc(Nc2ccc(N3CCN(c4ccc([N+](=O)[O-])cc4)CC3)nn2)cc1 | 0 | -2 | 8 | 4 | · | · | ·
COc1ccc(NC(=O)N2CCCC(c3nc(-c4ccc(OC)cc4)no3)C2)cc1 (configuration not stated) | -2 | -3 | 58* | -1 | 30 | 1 | 2
COc1ccccc1C1CCN(C(=O)c2ccccc2)CC1 | -1 | 8 | -29 | -1 | · | · | ·
Cc1ccn2c(=O)c(NC(=O)c3ccc4c(c3)OCO4)c(C)nc2c1 | 0 | 7 | -3 | 6 | · | · | ·
CCOC(=O)C1=C(C)Nc2sc(C(=O)c3ccc(F)cc3)c(N)c2C1c1ccc(C(=O)OC)cc1 (configuration not stated) | -1 | 18 | 37* | -2 | 23 | -2 | -5
O=C(c1cc2ccccc2oc1=O)N1CCN(S(=O)(=O)c2ccccc2)CC1 | -1 | 7 | 0 | 2 | · | · | ·
Cc1nc(N2CCN(C(=O)COc3ccccc3)CC2)c2c(C)c(C)sc2n1 | -1 | -2 | 51* | 1 | 28 | -1 | -6
CN(CC(=O)Nc1ccc(F)cc1)C(=O)c1ccc(-c2ccc(F)cc2)o1 | 3 | 2 | 12 | 0 | · | · | ·
Cc1ccc(OCCNC(=O)CCNS(=O)(=O)c2ccc3ccccc3c2)cc1 | 1 | -6 | 47* | -6 | 5 | -1 | -10
CCc1ccc2oc(C(=O)N3CCN(C)CC3)cc(=O)c2c1 | -2 | 7 | 45* | 0 | 8 | 1 | 6
O=c1[nH]nc(CNc2ccc(OC(F)(F)F)cc2)c2ccccc12 | 3 | 15 | 52* | 0 | 29 | -1 | -7
O=C(/C=C/c1ccccc1)N1CCC(c2ccccc2)C1 (configuration not stated) | -1 | 2 | 64* | 1 | 50 | 0 | 5
Cc1ccc2nc(-c3cccnc3)cc(C(=O)Nc3ccccc3[N+](=O)[O-])c2c1 | 7 | 12 | 48* | 3 | 61* | 1 | 5
Cc1n[nH]c(C)c1S(=O)(=O)N1CCCC(C(=O)O)C1 (configuration not stated) | -3 | -3 | -1 | 3 | · | · | ·
Cc1ccc(OCC(=O)N2CCN(C(=O)CCC3CCCC3)CC2)cc1 | -1 | 12 | 81* | -1 | 61* | -1 | -7
C=CC(=O)N1C/C(=C/c2ccccc2)C(=O)/C(=C\c2ccccc2)C1 | -1 | 22 | 39 | 4 | · | · | ·
O=[N+]([O-])c1sccc1CS(=O)(=O)c1ccccc1 | -1 | 3 | 1 | -2 | · | · | ·
